Experimental data reported in PubChem BioAssay AID2247 (Johns Hopkins Ion Channel Center, 2010).
About 1,200 (0.4%) of roughly 300,000 compounds were called active.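 Rule for the calls: active = B-score over 3 SD under the library average, no early fluorescence shift, positive overall ratio signal; inactive = the rest.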 Many of the other results were omitted from the sample, so actives are more common in it than they were.

biological target: Short transient receptor potential channel 4 (Mus musculus) (UniProt Q9QUQ5); assay: blockers of DAMGO-evoked TRPC4 calcium flux – Fluo4 calcium, HEK293 TRPC4beta/mu-opioid cells, primary screen (AID 2247); details: at 10 µM; active compounds read low
In short: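 Assay system – HEK293 line stably carrying TRPC4beta and mu-opioid receptor · Doses – single dose · Detection – Fluo4 calcium-dye fluorescence, kinetic read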

Short transient receptor potential channel 4 (Mus musculus), sequence (Q9QUQ5 whole entry, looked up): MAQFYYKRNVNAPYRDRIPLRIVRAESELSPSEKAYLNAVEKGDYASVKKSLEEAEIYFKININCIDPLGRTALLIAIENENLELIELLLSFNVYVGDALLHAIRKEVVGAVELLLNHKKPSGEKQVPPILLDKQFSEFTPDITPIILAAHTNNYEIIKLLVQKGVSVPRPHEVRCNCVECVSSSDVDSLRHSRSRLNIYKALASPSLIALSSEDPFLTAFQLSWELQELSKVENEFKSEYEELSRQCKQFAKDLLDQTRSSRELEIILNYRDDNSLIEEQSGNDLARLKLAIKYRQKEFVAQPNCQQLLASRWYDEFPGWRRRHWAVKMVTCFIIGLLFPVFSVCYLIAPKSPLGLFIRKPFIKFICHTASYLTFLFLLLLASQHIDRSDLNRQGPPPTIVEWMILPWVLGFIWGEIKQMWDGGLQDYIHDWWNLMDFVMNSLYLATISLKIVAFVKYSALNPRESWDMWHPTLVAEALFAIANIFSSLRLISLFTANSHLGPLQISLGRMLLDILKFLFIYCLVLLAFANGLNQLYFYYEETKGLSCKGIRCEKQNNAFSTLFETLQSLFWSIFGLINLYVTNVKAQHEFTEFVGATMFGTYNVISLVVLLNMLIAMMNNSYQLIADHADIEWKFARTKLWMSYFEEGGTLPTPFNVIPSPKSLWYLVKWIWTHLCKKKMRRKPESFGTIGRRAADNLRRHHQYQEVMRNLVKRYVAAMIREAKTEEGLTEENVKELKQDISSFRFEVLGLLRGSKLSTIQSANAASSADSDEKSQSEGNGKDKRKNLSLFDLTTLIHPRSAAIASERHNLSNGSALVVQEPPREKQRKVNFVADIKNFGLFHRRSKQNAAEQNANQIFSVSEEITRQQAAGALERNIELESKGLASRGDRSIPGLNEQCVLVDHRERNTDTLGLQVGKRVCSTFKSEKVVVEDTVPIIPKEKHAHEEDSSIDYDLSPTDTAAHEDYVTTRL

B-score, active:
CC(C)Oc1ccc(CCC(=O)NNC(=S)NCc2ccccc2)cc1 -6, COc1ccc(CN2CCCC(CNC(=O)c3ccc(F)cc3)C2)cc1OC (stereo unspecified) -6, CCCc1cc(=O)[nH]c(SCC(=O)Nc2sc3c(c2C#N)CCCC3)n1 -6, COc1cc(C(F)(F)F)nc2c(Br)c(C(C)(C)C)nn12 -6, CCOC(=O)c1cc(C#N)c(N2CCCCC2)nc1-c1ccccc1 -8, CC(C)Cc1nc(N2CCOCC2)c(C#N)c2c1CCC2 -6, Cc1onc(-c2c(F)cccc2Cl)c1C(=O)N(C)CC(=O)Nc1cccc(F)c1 -7, CC(=O)Oc1ccc(NC(=O)CCC2CCCCC2)c(C(=O)O)c1 -6, COc1cccc2cc(C(N)=O)/c(=N\NC(=O)c3ccccc3)oc12 -6, O=C(CSc1nc2ccccc2c(=O)n1CCCO)N1CCc2ccccc21 -7, CCc1ccc(C(CNc2nc(C(F)(F)F)nc3ccccc23)N(C)C)cc1 (stereo unspecified) -7, CC1CCCN(CCOCCOc2ccccc2-c2ccccc2)C1 (stereo unspecified) -7, COc1ccc(-n2ncc3c(N4CCc5ccccc54)ncnc32)cc1 -7, O=[N+]([O-])c1cccc(Nc2c3ccccc3nc3ccccc23)c1 -7, CC(C)(C)c1cc2cccnc2n1Cc1cccc(F)c1 -6, COc1cc(CNC2CCCC2)c(Br)cc1OCc1ccccc1 -6, COc1ccc(CCN(C)CCN2C(=O)c3ccccc3C2=O)cc1OC -8, OCC1(CCc2ccccc2)CCN(Cc2ccc3nsnc3c2)CC1 -7, CN(C)c1cc(N)c2ccccc2n1 (tested in a mixture with another compound) -5, COc1cc(NS(=O)(=O)c2ccc3ccccc3c2)c2ncccc2c1 -6, CCCCCCCCCCOC(=O)Cn1c(COc2cccc(OC)c2)[n+](C)c2ccccc21 -6, c1ccc(Nc2n[nH]nc2-c2ccccc2)cc1 -6

B-score, inactive:
Nc1ccc(C(=O)N2CCN(S(=O)(=O)c3ccc(Cl)cc3)CC2)cc1[N+](=O)[O-], Nc1cc(N)nc(SCc2cccc(F)c2)n1, COc1ccc(-c2cc(C(=O)N(C)Cc3ccccc3)c3ccccc3n2)cc1, COc1ccc(OC)c(C(C)NC(=S)Nc2ccc(S(=O)(=O)Nc3ncccn3)cc2)c1 (stereo unspecified), COc1ccc(-n2cc(CNC3CCOCC3)c(-c3cccc(F)c3)n2)cc1, Cc1c(CCOC(=O)CC23CC4CC(CC(C)(C4)C2)C3)sc[n+]1Cc1ccc([N+](=O)[O-])cc1, Cc1cc(C)c2cc(CN(Cc3nnnn3Cc3ccc(F)cc3)C3CCCC3)c(=O)[nH]c2c1, Cc1cccc(NS(=O)(=O)c2ccc(C)c(C(N)=O)c2)c1, COc1ccc(Cc2nc3ccc(C(=O)NCC4CCOCC4)cc3o2)cc1OC, COc1cc(CN2CCC(C(N)=O)CC2)ccc1OCc1ccccc1, Cc1onc(-c2c(Cl)cccc2Cl)c1C(=O)c1c[nH]c(C(=O)NC2CC2)c1, COc1ccccc1NC(=S)NC(=O)C(C)C, CC(C)c1ccc(S(=O)(=O)N2CCN(C(=O)CN3C(=O)NC(C)(c4ccccc4)C3=O)CC2)cc1 (stereo unspecified), CCCc1c(C(=O)N/N=C(\C)CCc2ccc(OC)cc2)nnn1-c1nonc1N, CC(C)(O)C#Cc1ccc(CN2CCC(CO)(CCc3ccccc3)CC2)cc1, COc1ccc(CCN(C)C(=O)C2CCCN(Cc3ccc(OC)c(OC)c3)C2)cc1OC (stereo unspecified), COc1ccc(NC(=O)CN(C)C(=O)c2cc(-c3ccc(C)o3)nc3ccccc23)cc1, c1ccc(-c2ccccc2OCCN2CCCCC2)cc1, CSc1ccc(/C=N/NC(=O)c2cccc(Cl)c2)cc1, c1ccc(COc2ccccc2CNCc2cccnc2)cc1, CCOC(=O)N1CCN(S(=O)(=O)N2CCCC(C(=O)NCCCN3CCC(C)CC3)C2)CC1 (stereo unspecified), Cn1c(=O)[nH]c(=O)c2c1nc(NCCCn1ccnc1)n2Cc1cccc(Br)c1, CCCCCn1c(=O)[nH]c2cc(C(=O)NCCCN3CCCCC3C)ccc2c1=O (stereo unspecified), CC1CCN(CCCn2c(SCC(=O)NC3CCCC3)nc3ccccc3c2=O)CC1, O=[N+]([O-])c1ccccc1S(=O)(=O)Nc1cccc2cccnc12, Cc1cc(C)n2nc(C(=O)OCC(=O)N(CCC#N)c3ccc(F)cc3)nc2n1, CC(C)(C)NCc1cc(Br)ccc1OC1CCCC1, COc1ccnc2c1c(=O)n(Cc1cccc(F)c1)c(=O)n2C, Cc1ccc(Cn2nnc3c(=O)[nH]c(C4CCN(S(=O)(=O)/C=C/c5ccccc5)CC4)nc32)cc1, COc1ccc(N(CC(=O)Nc2cc(OC)cc(OC)c2)S(=O)(=O)c2c(C)n[nH]c2C)cc1, CCOC(=O)/C(C#N)=C/c1cn(CCC(=O)O)nc1-c1ccc(Br)cc1, CCN(CC)S(=O)(=O)c1ccc(Cl)c(C(=O)NCCN2CCOCC2)c1, Cc1ccc(O)c(CNc2nc3ccccc3n2C)c1, Cc1ccc(-n2c(C)cc(/C=N\NC(=O)CC(=O)NC(C)C)c2C)cc1, N#C/C(=C/c1ccc(Cl)cc1)NC(=O)c1ccccc1, O=C(COC(=O)c1ccc(F)cc1)NCCCc1ccccc1, COCCn1c(SC(C)C(=O)NC2CC2)nnc1-c1cccc(C)c1 (stereo unspecified), CCc1ccc2oc(=O)cc(CN3CCCCC3C)c2c1 (stereo unspecified), Cc1ccnc(N2CCN(C(=O)CSc3nc4ccccc4nc3N3CCCCC3)CC2)c1, Cc1nc2ccccc2n1C(=O)N1CCOCC1, Cc1ccc(-n2c(C)cc(C(=O)CSc3nnc4ccccn34)c2C)cc1, O=C(O)C(F)(F)C(NCc1ccccc1)c1ccccc1 (stereo unspecified), CC(C)n1c(-c2cccs2)nc2ccccc21, O=C(c1cc2cc(F)ccc2[nH]1)N1CCN(c2ccc(F)cc2)CC1, Cc1ccccc1N(C(=O)Cc1cccs1)C(C(=O)NC1CCCCC1)c1cn(C)nc1C (stereo unspecified), O=S(=O)(/C=C/c1ccccc1)N1CCNCC1, CCn1cc(CN2CCC(n3nccc3NC(=O)CCCc3ccccc3)CC2)c(C)n1, NC(=O)c1cc2ccccc2o/c1=N/NC(=O)c1cccc(F)c1, CCCCn1c(N)c(N(CCOC)C(=O)c2cccc(S(=O)(=O)N3CCCCC3)c2)c(=O)[nH]c1=O, Clc1ccc(-c2ncc3ccccn23)c(Cl)c1, COc1cc(-c2nnc(NC(=O)C3=COCCO3)o2)cc(OC)c1OC, O=C(CN1CCN(c2ccccc2F)CC1)c1ccc2c(c1)OCO2, COc1ccc(Nc2cc(Sc3ccc(OC)cc3)ncn2)cc1, NC1=NC[C@@H](Cc2ccc(O)cc2)N1CC1CCCCC1, CC1CC(C)CN(CCCNC(=O)c2csc3c2CCCCC3)C1 (stereo unspecified), CN1CCNC(=O)C1CC(=O)N1CC=C(c2ccc(F)cc2)CC1 (stereo unspecified), COc1ccc2[nH]c(=O)c(CN(Cc3cccnc3)S(=O)(=O)c3ccccc3F)cc2c1, CN(Cc1ccccc1F)C(=O)C(Cc1ccccc1)NC(=O)c1ccccc1 (stereo unspecified), N#Cc1c(-c2ccccc2)nc(SCc2cccc(C(F)(F)F)c2)[nH]c1=O, COc1ccc(CN(C)Cc2nc3cc(OC)c(OC)cc3c(=O)[nH]2)c(OC)c1, CCOc1ccc(C(=O)Nc2ccc(CN3CCOCC3)cc2)cc1Cl, CC(C)c1nc(N2CCOCC2)c(C#N)c2c1COC(C)(C)C2, O/N=C(\C[n+]1ccccc1)c1ccc(Br)cc1, CN(CC(=O)N1CCN(c2ccccc2)CC1)S(=O)(=O)c1cccs1, CC1(C)OC(=O)C(=CNC(CO)C(=O)O)C(=O)O1 (stereo unspecified), COc1ccc(CCN2C(=O)C3CC=C(C)CC3C2=O)cc1OC (stereo unspecified), Cc1ccc(Nc2ccc(C(N)=O)cc2[N+](=O)[O-])cc1, Cc1ccccc1OCC(=O)NNC(=O)c1ccc(-n2cncn2)c([N+](=O)[O-])c1, CCOc1ccc2nc(N3CCCN(C(=O)Nc4ccccc4C)CC3)c(C#N)cc2c1, CCN(CC)C(=O)Cn1cc(S(=O)(=O)CC(=O)NCc2ccc3c(c2)OCO3)c2ccccc21, O=C(c1cc(C(=O)N2CCN(c3ccc(F)cc3)CC2)cc([N+](=O)[O-])c1)N1CCN(c2ccc(F)cc2)CC1, Cc1ccc(OCC(=O)NNC(=S)NCc2ccccc2)cc1, CN(CC(=O)Nc1cccc(F)c1)C(=O)C1=COCCO1, CC(=O)NC1CC2CCCC(C1)N2CC(=O)Nc1ccccc1 (stereo unspecified), N#CCCCn1c(O)c(N=NC(=O)C(O)c2ccccc2)c2ccccc21 (stereo unspecified), COc1ccccc1C(=O)N(Cc1ccc(C)o1)C1CCS(=O)(=O)C1 (stereo unspecified), C=C(C)COc1ccc(-c2n[nH]c(C)c2-c2ccccc2OC)c(O)c1, Cc1nn(-c2ccccc2)c(=O)c2noc(C)c12, Cc1ccc(S(=O)(=O)CC(=O)Nc2sc(C)c(C)c2C(N)=O)cc1, Cn1c(C(=O)N2CCCC(C(=O)NCc3ccccc3)C2)cc2sccc21 (stereo unspecified), NS(=O)(=O)c1ccc(CCNc2nc(C(F)(F)F)nc3ccccc23)cc1, CC(C)Sc1ncnc2c1cnn2-c1ccccc1, CC(=O)Nc1ccc(S(=O)(=O)Oc2ccc(Br)cc2C(=S)N2CCOCC2)cc1, COc1cc(N2CCCC2)c(OC)cc1/C=C(/C#N)c1cccc(Br)c1
